From ChEMBL document CHEMBL4354800, “Amphiphilic nebramine-based hybrids Rescue legacy antibiotics from intrinsic resistance in multidrug-resistant Gram-negative bacilli” (Eur J Med Chem, 2019)

Tests used:
Type in all cases: functional
Pseudomonas aeruginosa [1] = experiment: Antimicrobial activity against XDR Pseudomonas aeruginosa isolate PA264 infected in Galleria mellonella larvae assessed as survival rate at 50 mg/kg co-administered with 50 mg/kg rifampicin at 2 hrs post-inoculation measured after 18 hrs relative to control
Summary of the method: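 G. mellonella larvae were injected with ~5 CFU of P. aeruginosa PA264 (10 µL of 5 × 10^2 CFU/mL in PBS) and held 2 h at 37 °C. A single 10 µL injection followed: monotherapy or rifampicin + compound (25+25, 50+50 or 75+75 mg/kg), with PBS as control. Larvae kept at 37 °C were scored every 6 h to 24 h; dead = no response to touch. n = 30 (two runs of 15); Kaplan-Meier.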

Pseudomonas aeruginosa [2] = experiment: Potentiation of rifampicin-induced antibacterial activity against wild type Pseudomonas aeruginosa PAO1 assessed as fold reduction in rifampicin MIC at 7.5 uM incubated for 18 hrs by broth microdilution method
Summary of the method: (§1)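 CLSI broth microdilution. Overnight cultures were set to 0.5 McFarland in saline, diluted 1:50 in Mueller-Hinton broth to a final 5 × 10^5 CFU/mL, and incubated 18 h at 37 °C against 2-fold antibiotic dilutions. A fixed adjuvant level was present throughout. MIC = lowest concentration with no visible turbidity, confirmed at 590 nm. Potentiation = fold drop in antibiotic MIC versus antibiotic alone.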

Pseudomonas aeruginosa [3] = experiment: Synergistic antibacterial activity against MDR/XDR Pseudomonas aeruginosa isolate PA264-104354 harboring GyrA T83I mutant assessed as fractional inhibitory concentration index in presence of ciprofloxacin incubated for 18 hrs by broth microdilution method
Summary of the method: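 Checkerboard synergy assay. Antibiotic and adjuvant in twofold dilutions in Mueller-Hinton broth. Inoculum 5 × 10^5 CFU/mL from a 0.5 McFarland suspension, 18 h at 37 °C, MIC read by turbidity and confirmed at 590 nm. FIC = MIC in combination / MIC alone for each agent, FICI = sum. Interpreted as ≤0.5 synergy, 0.5–4 no interaction, >4 antagonism.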

Pseudomonas aeruginosa [4] = experiment: Potentiation of minocycline-induced antibacterial activity against MDR/XDR Pseudomonas aeruginosa isolate 101243 devoid of GyrA T83I mutant assessed as fold reduction in minocycline MIC at 7.5 uM incubated for 18 hrs by broth microdilution method
Pseudomonas aeruginosa [5] = experiment: Potentiation of minocycline-induced antimicrobial activity against MDR/XDR Pseudomonas aeruginosa isolate PA262-101856 harboring GyrA Thr83Ile mutant assessed as minocycline MIC50 incubated for 18 hrs by broth microdilution method (reference value: 16 microg/ml); details: isolate PA262-101856, 18 h
Pseudomonas aeruginosa [6] = experiment: Potentiation of minocycline-induced antimicrobial activity against MDR/XDR Pseudomonas aeruginosa isolate 101243 devoid of GyrA Thr83Ile mutant assessed as minocycline MIC50 incubated for 18 hrs by broth microdilution method (reference value: 16 microg/ml); details: isolate 101243, 18 h
Pseudomonas aeruginosa [7] = experiment: Potentiation of rifampicin-induced antimicrobial activity against MDR/XDR Pseudomonas aeruginosa isolate PA264-104354 harboring GyrA Thr83Ile mutant assessed as rifampicin MIC50 incubated for 18 hrs by broth microdilution method (reference value: 8 microg/ml); details: isolate PA264-104354, 18 h
Pseudomonas aeruginosa [8] = experiment: Potentiation of rifampicin-induced antimicrobial activity against MDR/XDR Pseudomonas aeruginosa isolate 91433 devoid of GyrA Thr83Ile mutant assessed as rifampicin MIC50 incubated for 18 hrs by broth microdilution method (reference value: 8 microg/ml); details: isolate 91433, 18 h
Acinetobacter baumannii = experiment: Potentiation of rifampicin-induced antibacterial activity against multidrug-resistant Acinetobacter baumannii AB030 assessed as fold reduction in rifampicin MIC at 7.5 uM incubated for 18 hrs by broth dilution method; summary of the method: as §1
Pseudomonas aeruginosa [9] = experiment: Potentiation of rifampicin-induced antimicrobial activity against MDR/XDR Pseudomonas aeruginosa isolate 91433 devoid of GyrA Thr83Ile mutant assessed as rifampicin MIC80 incubated for 18 hrs by broth microdilution method (reference value: 16 microg/ml); details: isolate 91433, 18 h
Pseudomonas aeruginosa [10] = experiment: Potentiation of moxifloxacin-induced antibacterial activity against MDR/XDR Pseudomonas aeruginosa isolate PA259-96918 harboring GyrA T83I mutant assessed as fold reduction in moxifloxacin MIC at 9 uM incubated for 18 hrs by broth microdilution method; summary of the method: as §1

In the case of `Cl.Cl.Cl.Cl.Cl.NC[C@H]1O[C@H](O[C@H]2[C@H](OCCCCCCCCCCCCN3CCN(c4cc5c(cc4F)c(=O)c(C(=O)O)cn5C4CC4)CC3)[C@@H](O)[C@H](N)C[C@@H]2N)[C@H](N)C[C@@H]1O`, the survival at 50 mg/kg (Pseudomonas aeruginosa [1]) is reported as 60%.

`COc1c(N2C[C@@H]3CCCN(CCCCCCCCCCCCO[C@@H]4[C@@H](O)[C@H](N)C[C@H](N)[C@H]4O[C@H]4O[C@H](CN)[C@@H](O)C[C@H]4N)[C@@H]3C2)c(F)cc2c(=O)c(C(=O)O)cn(C3CC3)c12.Cl.Cl.Cl.Cl.Cl` was tested, and the “fold change (FC)” value (Pseudomonas aeruginosa [2]) was “>=256”, the “fractional inhibitory concentration index (FICI)” value (Pseudomonas aeruginosa [3]) was 0.16 and the “fold change (FC)” value (Pseudomonas aeruginosa [4]) was 16. It also gave an MIC50 (Pseudomonas aeruginosa [5]) of 0.5 µg/mL, an MIC50 (Pseudomonas aeruginosa [6]) of 0.5 µg/mL and an MIC50 (Pseudomonas aeruginosa [7]) of 0.06 µg/mL. The MIC50 (Pseudomonas aeruginosa [8]) was 0.06 µg/mL, the “fold change (FC)” value (Acinetobacter baumannii) was 32 and the MIC80 (Pseudomonas aeruginosa [9]) was 0.13 µg/mL.

For `Cl.Cl.Cl.Cl.Cl.Cl.NC[C@H]1O[C@H](O[C@H]2[C@H](OCCCCCCCCCCN3CCN(Cc4cccc5ccccc45)CC3)[C@@H](O)[C@H](N)C[C@@H]2N)[C@H](N)C[C@@H]1O`, the “fold change (FC)” value (Pseudomonas aeruginosa [10]) was 64.
